Reference: ChEMBL document CHEMBL3232844, “Synthesis and structure activity relationships of schweinfurthin indoles” (2014)

Assays:
Type in all cases: functional
[1] = system: NCI-H322M; test: Cytotoxicity against human NCI-H322M cells
Summary of the method: (§1)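 Tested in a 60-cell-line human tumor panel screen; the read-out is growth inhibition, reported as GI50 for each cell line.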

[2] = system: HCC 2998; test: Cytotoxicity against human HCC2998 cells; summary of the method: as §1
[3] = system: A498; test: Cytotoxicity against human A498 cells; summary of the method: as §1
[4] = system: COLO 205; test: Cytotoxicity against human COLO205 cells; summary of the method: as §1
[5] = system: K562; test: Cytotoxicity against human K562 cells; summary of the method: as §1
[6] = system: HL-60(TB); test: Cytotoxicity against human HL-60(TB) cells
Summary of the method: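 Tested within the NCI 60-cell-line screen, with GI50 as the read-out. Values are the average of two independent experiments. The lowest concentration tested was 10 nM.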

[7] = system: HCT-116; test: Cytotoxicity against human HCT116 cells; summary of the method: as §1
[8] = system: NCI-H226; test: Cytotoxicity against human NCI-H226 cells; summary of the method: as §1
[9] = system: SK-MEL-2; test: Cytotoxicity against human SK-MEL-2 cells; summary of the method: as §1
[10] = system: KM12; test: Cytotoxicity against human KM12 cells; summary of the method: as §1
[11] = system: SF-268; test: Cytotoxicity against human SF268 cells; summary of the method: as §1
[12] = system: NCI-H460; test: Cytotoxicity against human NCI-H460 cells; summary of the method: as §1
[13] = Cytotoxicity against human OVCAR8 cells; summary of the method: as §1
[14] = system: SNB-75; test: Cytotoxicity against human SNB75 cells
Summary of the method: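 Cell line run as part of the 60-cell-line screening panel; growth inhibition was reported as a GI50 for each line.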

[15] = Cytotoxicity against human OVCAR5 cells; summary of the method: as §1
[16] = system: M14; test: Cytotoxicity against human M14 cells; summary of the method: as §1
[17] = system: SK-OV-3; test: Cytotoxicity against human SKOV3 cells; summary of the method: as §1
[18] = system: 786-0; test: Cytotoxicity against human 786-0 cells; summary of the method: as §1
[19] = Cytotoxicity against human NCI-ADR-RES cells; summary of the method: as §1
[20] = system: SNB-19; test: Cytotoxicity against human SNB19 cells; summary of the method: as §1
[21] = system: MCF7; test: Cytotoxicity against human MCF7 cells; summary of the method: as §1
[22] = Cytotoxicity against human HCT15 cells; summary of the method: as §1
[23] = read-out: pLC50 (the source's name) (converted)

Q: For `COc1cc(/C=C/c2cc(OC)c3cc[nH]c3c2)cc2c1O[C@]1(C)CC[C@@H](O)C(C)(C)[C@H]1C2`, which GI50 [1] is on record?
A: 3550 nM

Q: And the CC50 [1, 23]?
A: > 100000 nM

Q: And the TGI ([1]; read-out: pTGI (converted))?
A: 37200 nM

Q: What about the GI50 [2] of the same molecule?
A: 2240 nM

Q: And the CC50 [2, 23]?
A: 49000 nM

Q: And the TGI ([2]; read-out: pTGI (converted))?
A: 11200 nM

Q: What about the GI50 [3] of the same molecule?
A: 245 nM

Q: And the TGI ([3]; read-out: pTGI (converted))?
A: 813 nM

Q: What about the GI50 [4] of the same molecule?
A: 219 nM

Q: What about the CC50 [4, 23] of the same molecule?
A: 891 nM

Q: And the TGI ([4]; read-out: pTGI (converted))?
A: 447 nM

Q: What about the GI50 [5] of the same molecule?
A: 324 nM

Q: And the CC50 [5, 23]?
A: > 100000 nM

Q: What about the TGI ([5]; read-out: pTGI (converted)) of the same molecule?
A: 1380 nM

Q: What about the GI50 [6] of the same molecule?
A: 138 nM

Q: And the CC50 [6, 23]?
A: > 100000 nM

Q: What about the TGI ([6]; read-out: pTGI (converted)) of the same molecule?
A: 1320 nM

Q: And the GI50 [7]?
A: 537 nM

Q: What about the CC50 [7, 23] of the same molecule?
A: 6030 nM

Q: What about the TGI ([7]; read-out: pTGI (converted)) of the same molecule?
A: 2040 nM

Q: And the GI50 [8]?
A: 1740 nM

Q: What about the CC50 [8, 23] of the same molecule?
A: 58900 nM

Q: What about the TGI ([8]; read-out: pTGI (converted)) of the same molecule?
A: 7080 nM

Q: What about the GI50 [9] of the same molecule?
A: 309 nM

Q: And the CC50 [9, 23]?
A: > 100000 nM

Q: What about the TGI ([9]; read-out: pTGI (converted)) of the same molecule?
A: 1740 nM

Q: And the GI50 [10]?
A: 191 nM

Q: What about the CC50 [10, 23] of the same molecule?
A: 3630 nM

Q: And the TGI ([10]; read-out: pTGI (converted))?
A: 468 nM

Q: What about the GI50 [11] of the same molecule?
A: 282 nM

Q: What about the CC50 [11, 23] of the same molecule?
A: 10000 nM

Q: What about the TGI ([11]; read-out: pTGI (converted)) of the same molecule?
A: 10200 nM

Q: What about the GI50 [12] of the same molecule?
A: 380 nM

Q: And the CC50 [12, 23]?
A: 37200 nM

Q: What about the TGI ([12]; read-out: pTGI (converted)) of the same molecule?
A: 2290 nM

Q: What about the GI50 ([13]; OVCAR-8) of the same molecule?
A: 3630 nM

Q: And the CC50 ([13]; OVCAR-8, read-out: pLC50 (the source's name) (converted))?
A: > 100000 nM

Q: And the TGI ([13]; OVCAR-8, read-out: pTGI (converted))?
A: 25100 nM

Q: What about the GI50 [14] of the same molecule?
A: 93.3 nM

Q: And the TGI ([14]; read-out: pTGI (converted))?
A: 468 nM

Q: What about the GI50 ([15]; OVCAR-5) of the same molecule?
A: 1000 nM

Q: And the CC50 ([15]; OVCAR-5, read-out: pLC50 (the source's name) (converted))?
A: > 100000 nM

Q: What about the TGI ([15]; OVCAR-5, read-out: pTGI (converted)) of the same molecule?
A: 6030 nM

Q: And the GI50 [16]?
A: 174 nM

Q: And the CC50 [16, 23]?
A: 741 nM

Q: And the TGI ([16]; read-out: pTGI (converted))?
A: 355 nM

Q: What about the GI50 [17] of the same molecule?
A: 339 nM

Q: What about the TGI ([17]; read-out: pTGI (converted)) of the same molecule?
A: 1290 nM

Q: What about the GI50 [18] of the same molecule?
A: 72.4 nM

Q: What about the LC50 (concentration killing 50% of cells) [18] of the same molecule?
A: 3020 nM

Q: What about the TGI ([18]; read-out: pTGI (converted)) of the same molecule?
A: 468 nM

Q: What about the GI50 [19] of the same molecule?
A: 2090 nM

Q: And the CC50 [19, 23]?
A: > 100000 nM

Q: And the TGI ([19]; read-out: pTGI (converted))?
A: 20000 nM

Q: What about the GI50 [20] of the same molecule?
A: 676 nM

Q: And the CC50 [20, 23]?
A: > 100000 nM

Q: What about the TGI ([20]; read-out: pTGI (converted)) of the same molecule?
A: 7080 nM

Q: What about the GI50 [21] of the same molecule?
A: 389 nM

Q: And the LC50 [21]?
A: > 100000 nM

Q: What about the TGI ([21]; read-out: pTGI (converted)) of the same molecule?
A: 2000 nM

Q: And the GI50 ([22]; HCT-15)?
A: 398 nM

Q: And the CC50 ([22]; HCT-15, read-out: pLC50 (the source's name) (converted))?
A: > 100000 nM

Q: And the TGI ([22]; HCT-15, read-out: pTGI (converted))?
A: 7940 nM
